What was measured:
[1] = target: T1, Gastric triacylglycerol lipase (Canis lupus familiaris) (UniProt P80035); experiment: Inhibition of recombinant dog gastric lipase at 4:1 molar excess compound concentration preincubated for 30 mins at 25 degreeC relative to control
T1 sequence (whole entry): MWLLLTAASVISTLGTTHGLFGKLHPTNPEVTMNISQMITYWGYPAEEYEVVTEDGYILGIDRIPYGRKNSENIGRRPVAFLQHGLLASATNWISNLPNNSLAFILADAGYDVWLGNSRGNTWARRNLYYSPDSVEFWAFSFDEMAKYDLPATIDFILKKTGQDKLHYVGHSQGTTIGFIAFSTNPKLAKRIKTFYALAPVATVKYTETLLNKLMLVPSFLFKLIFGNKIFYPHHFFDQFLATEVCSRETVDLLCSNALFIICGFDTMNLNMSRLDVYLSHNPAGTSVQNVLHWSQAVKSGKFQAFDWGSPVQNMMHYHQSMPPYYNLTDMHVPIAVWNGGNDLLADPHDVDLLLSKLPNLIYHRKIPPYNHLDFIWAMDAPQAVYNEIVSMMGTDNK

[2] = target: T1, Gastric triacylglycerol lipase (Canis lupus familiaris); experiment: Inhibition of recombinant dog gastric lipase preincubated for 30 mins at 25 degreeC
[3] = target: T2, Pancreatic triacylglycerol lipase (Sus scrofa) (UniProt P00591); experiment: Inhibition of porcine pancreatic lipase at 400:1 molar excess compound concentration preincubated for 30 mins at 25 degreeC relative to control
T2 sequence (whole entry): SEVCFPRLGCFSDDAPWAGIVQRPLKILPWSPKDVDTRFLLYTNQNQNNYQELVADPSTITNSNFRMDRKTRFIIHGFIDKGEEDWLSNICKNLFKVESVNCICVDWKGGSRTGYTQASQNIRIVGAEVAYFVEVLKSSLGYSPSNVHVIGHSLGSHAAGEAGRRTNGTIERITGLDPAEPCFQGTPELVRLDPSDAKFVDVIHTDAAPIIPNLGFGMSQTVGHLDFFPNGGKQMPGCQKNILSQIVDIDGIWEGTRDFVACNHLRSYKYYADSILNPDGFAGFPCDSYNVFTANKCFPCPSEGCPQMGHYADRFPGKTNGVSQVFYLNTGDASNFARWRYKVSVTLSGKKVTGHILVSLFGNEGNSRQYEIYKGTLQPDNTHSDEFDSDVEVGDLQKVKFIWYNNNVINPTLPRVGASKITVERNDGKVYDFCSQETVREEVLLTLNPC
Method in brief: (§1)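 Pancreatic lipase from human pancreatic juice (54 µg/mL HPL stock) or porcine pancreatic extract (32 µg/mL PPL stock) was held in 10 mM MES pH 7.0, 150 mM NaCl. It was pre-incubated with inhibitor from DMSO stock for 30 min at 25 °C with 4 mM NaTDC at varied molar excess. Residual activity was read by pH-stat on tributyrin at 37 °C, pH 8.0, with 2 mM CaCl₂ and 4 mM NaTDC. x_I50 was taken from residual activity; DMSO-only controls were run.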

[4] = target: T2, Pancreatic triacylglycerol lipase (Sus scrofa); experiment: Inhibition of porcine pancreatic lipase preincubated for 30 mins at 25 degreeC; method in brief: as §1
Homo sapiens [5] = species: Homo sapiens; experiment: Inhibition of human pancreatic carboxylesterase preincubated for 1 hr at 25 degreeC
[6] = target: T1, Gastric triacylglycerol lipase (Canis lupus familiaris); experiment: Inhibition of recombinant dog gastric lipase assessed as residual activity by measuring half-inactivation time at 20:1 molar excess compound concentration preincubated for 1 hr at 25 degreeC
Method in brief: (§2)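 Enzyme pre-incubated with inhibitor (DMSO stock) at fixed molar excess for 1 h at 25 °C without substrate: hCEH x_I=4 (1 mM NaTDC assay), RLL and DGL x_I=20 with 4 mM NaTDC, GPLRP2 x_I=2 with 2 mM NaTDC. Residual activity sampled at intervals by pH-stat on tributyrin emulsion at 37 °C; t1/2 taken at 50% residual activity. DMSO-only controls; at least triplicate.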

Homo sapiens [7] = species: Homo sapiens; experiment: Inhibition of human pancreatic carboxylesterase assessed as residual activity by measuring half-inactivation time at 4:1 molar excess compound concentration preincubated for 1 hr at 25 degreeC; method in brief: as §2
[8] = target: T1, Gastric triacylglycerol lipase (Canis lupus familiaris); experiment: Inhibition of recombinant dog gastric lipase preincubated for 1 hr at 25 degreeC relative to orlistat
[9] = target: T2, Pancreatic triacylglycerol lipase (Sus scrofa); experiment: Inhibition of porcine pancreatic lipase assessed as residual activity at 4.1 mg/ml under duodenal phase at pH 6.5 using liquid test meal measured after 30 to 90 mins relative to control; conditions: time 30-90 min
[10] = target: T2, Pancreatic triacylglycerol lipase (Sus scrofa); experiment: Inhibition of porcine pancreatic lipase assessed as residual activity at 4.1 mg/ml under duodenal phase at pH 6.5 using solid test meal measured after 30 to 90 mins relative to control; conditions: time 30-90 min
[11] = target: T2, Pancreatic triacylglycerol lipase (Sus scrofa); experiment: Inhibition of porcine pancreatic lipase at 4.1 mg/ml under duodenal phase at pH 6.5 using liquid test meal measured after 30 to 90 mins relative to control; conditions: time 30-90 min
[12] = target: T2, Pancreatic triacylglycerol lipase (Sus scrofa); experiment: Inhibition of porcine pancreatic lipase at 4.1 mg/ml under duodenal phase at pH 6.5 using solid test meal measured after 30 to 90 mins relative to control; conditions: time 30-90 min
[13] = target: T2, Pancreatic triacylglycerol lipase (Sus scrofa); experiment: Inhibition of porcine pancreatic lipase assessed as lipolysis level at 4.1 mg/ml under duodenal phase at pH 6.5 using liquid test meal measured at 45 mins (reference value: 58 +/- 3.1 %); parameters: scale not given: the % may be the effect or the level left
[14] = target: T2, Pancreatic triacylglycerol lipase (Sus scrofa); experiment: Inhibition of porcine pancreatic lipase assessed as lipolysis level at 4.1 mg/ml under duodenal phase at pH 6.5 using solid test meal measured at 45 mins (reference value: 24.7 +/- 0.87 %); parameters: scale not given: the % may be the effect or the level left
[15] = target: T2, Pancreatic triacylglycerol lipase (Sus scrofa); experiment: Inhibition of porcine pancreatic lipase assessed as lipolysis level at 4.1 mg/ml under duodenal phase at pH 6.5 using liquid test meal measured at 90 mins (reference value: 63.6 +/- 2.6 %); parameters: scale not given: the % may be the effect or the level left
Rattus norvegicus [16] = experiment: Inhibition of lipolysis in mesenteric lymph duct-cannulated Wistar rat model assessed as initial velocity of fatty acid output at 5.3 mg/kg supplemented with olive oil emulsion and measured after 24 hrs (reference value: 12.3 +/- 0.46 mg/ml/h); format: functional
Rattus norvegicus [17] = experiment: Inhibition of lipolysis in mesenteric lymph duct-cannulated Wistar rat model assessed as Tmax for maximum fatty acid concentration at 5.3 mg/kg supplemented with olive oil emulsion and measured after 24 hrs (reference value: 6 hrs); format: functional, organism-based
Method in brief: (§3)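 Male Wistar rats (8 weeks, 300-350 g), fat-free diet 24 h, mesenteric lymph duct cannulated under ketamine/xylazine. Given 0.8 mL olive oil emulsion (530 mg fatty acids) premixed with inhibitor at 5.3 mg/kg by mouth, then 0.5 mL water. Lymph collected over 24 h; total fatty acids by GC-FID of methyl esters. 7 rats per group; one-way ANOVA with Fisher's test.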

Rattus norvegicus [18] = experiment: Inhibition of lipolysis in mesenteric lymph duct-cannulated Wistar rat model assessed as decrease in intestinal lipid absorption at 5.3 mg/kg supplemented with olive oil emulsion and measured after 24 hrs relative to control; format: functional; parameters: scale not given: the % may be the effect or the level left; method in brief: as §3
[19] = target: T2, Pancreatic triacylglycerol lipase (Sus scrofa); conditions: dose 4.9 mg/ml, time 30-90 min

Compound | inhibition [1] | XI50 [2] | inhibition [3] | XI50 [4] | XI50 (Homo sapiens [5]) | T1/2 [6] | T1/2 (Homo sapiens [7]) | fold change (FC) [8] | Activity [9] | Activity [10] | inhibition [11] | inhibition [12] | Activity [13] | Activity [14] | Activity [15] | V0 (Rattus norvegicus [16]) | Tmax (Rattus norvegicus [17]) | Activity (Rattus norvegicus [18]) | inhibition [19]
O=c1oc(OCCOCc2ccccc2)nn1-c1cccc(Oc2ccccc2)c1 | 87.6% | 0.5 molar excess | 13.2% | > 400 molar excess | 1.42 molar excess | 1.68 min | 1.31 min | 11.2 | 94.4% | 94.9% | 5.6% | 5.1% | 48.1% | 20.6% | 55.3% | 9.8 mg/mL/h | 300 min | -24% | 
CCCCCCCCCCC[C@@H](C[C@@H]1OC(=O)[C@H]1CCCCCC)OC(=O)[C@@H](CC(C)C)NC=O |  |  | 93.1% | 1.35 molar excess | 0.78 molar excess | 0.59 min | 0.52 min |  |  |  |  |  |  |  |  | 4.4 mg/mL/h | 360 min | -70.9% | 85.2%

Source: ChEMBL document CHEMBL4715754, “Slowing down fat digestion and absorption by an oxadiazolone inhibitor targeting selectively gastric lipolysis” (2016)
